Results published in ChEMBL document CHEMBL3259554, “Discovery, synthesis, and optimization of antimalarial 4(1H)-quinolone-3-diarylethers” (J Med Chem, 2014).
Active and inactive are the calls of the source. The rule behind the calls is not given here.

How the values were obtained:
[1] = Antimalarial activity against multidrug-resistant Plasmodium falciparum Dd2 MRA-156 infected in human red blood cells assessed as suppression of parasitemia after 72 hrs by SYBR Green I-based fluorescence method; type: functional
Method in brief: (§1)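 Asynchronous parasites in human erythrocytes, RPMI-1640 with HEPES, hypoxanthine, glucose, glutamine, 0.5% Albumax II; 2% hematocrit, 0.2% initial parasitemia. Triplicate 2-fold dilutions from 1 μM (lower start if needed), 72 h at 37 °C under 5% O2/5% CO2/90% N2. SYBR Green I dye-detergent added, 1 h dark at room temperature, fluorescence read. EC50 averaged over at least three determinations.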

Plasmodium falciparum [2] = test: Antimalarial activity against atovaquone-resistant clinical isolate Plasmodium falciparum TM90-C2B infected in human red blood cells assessed as suppression of parasitemia after 72 hrs by SYBR Green I-based fluorescence method; type: functional, organism-based; method in brief: as §1
Plasmodium falciparum [3] = test: Antimalarial activity against chloroquine-sensitive Plasmodium falciparum D6 MRA-285 infected in human red blood cells assessed as suppression of parasitemia after 72 hrs by SYBR Green I-based fluorescence method; type: functional, organism-based; conditions: D6 MRA-285, 72 h; method in brief: as §1
HepG2 = test: Cytotoxicity against human HepG2 cells after 24 hrs incubation by Alamar Blue assay; type: cell-based; conditions: HepG2, 24 h
Method in brief: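 HepG2 cells grown in RPMI-1640 with 10% FBS and seeded at 2 × 10⁴ cells/well, attached overnight. Drug serially diluted from 10 mM DMSO stocks to 2.5 nM–10 μM and incubated 24–36 h. Medium then replaced and cells kept a further 24 h. Resazurin added (final 10 μM) for 3 h, fluorescence read at ex 560/em 590 nm. Run in triplicate; IC50 by nonlinear logistic regression.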

[4] = Inhibition of human cytochrome bc1 complex derived from HEK293 cell mitochondria using 50 uM decylubiquinol as substrate
Method in brief: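 Mitochondria isolated from HEK-293 cells by Dounce homogenization and differential centrifugation, dispersed in 2 mg/mL dodecyl maltoside for 45 min on ice, then clarified. Baseline-subtracted initial rates expressed as a fraction of uninhibited control.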

Liver microsome [5] = test: Metabolic stability in human liver microsomes; type: ADME
Method in brief: (§2)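 Compound at 1 μM incubated at 37 °C with liver microsomes (0.4 mg protein/mL) in 0.1 M phosphate pH 7.4. Started with an NADPH-regenerating system plus MgCl₂ and quenched with cold acetonitrile at time points up to 60 min. Parent loss followed by LC-MS and fitted to first-order decay to give half-life and intrinsic clearance. E_H used liver blood flow of 20.7 (human) or 55.2 (rat) mL/min/kg.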

Plasmodium yoelii [6] = test: Antimalarial activity against Plasmodium yoelii MR4 MRA-428 infected in mouse CF1 assessed as reduction on parasite burden administered through oral gavage once daily for 4 days; type: functional
Method in brief: (§3)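 P. yoelii-infected mice, randomly grouped in fours; dosing began day after inoculation (day 1), once daily by oral gavage in PEG-400 for four successive days; initial doses 0.1, 0.3, 1.0, 3.0, 10 mg/kg/day, range adjusted as needed. Day-5 Giemsa-smear parasitemia vs drug-free controls; ED50 derived graphically. Cure = parasite free 30 days after last dose; cure dose termed non-recrudescence dose.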

Liver microsome [7] = test: Metabolic stability in rat liver microsomes; type: ADME; method in brief: as §2
Plasmodium yoelii [8] = test: Antimalarial activity against Plasmodium yoelii MR4 MRA-428 infected in mouse CF1 assessed as dose required to achieve cure measured as 30 days survival administered through oral gavage once daily for 4 days; type: functional; method in brief: as §3
[9] = Inhibition of cytochrome bc1 complex isolated from trophozoite stage Plasmodium falciparum
Method in brief: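 P. falciparum mitochondrial preparation assayed for cytochrome c reductase at 35 °C in a stirred cuvette. Buffer: 100 μM decylubiquinol, 100 μM horse heart cytochrome c, 0.1 mg/mL dodecyl maltoside, 60 mM HEPES pH 7.4, 10 mM malonate, 1.0 mM EDTA, 2.0 mM KCN. Baseline subtracted from the initial rate; activity expressed as a fraction of uninhibited control.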

[10] = Selectivity ratio of IC50 for human cytochrome bc1 complex to EC50 for Plasmodium falciparum cytochrome bc1 complex
Plasmodium yoelii [11] = test: Antimalarial activity against Plasmodium yoelii MR4 MRA-428 infected in mouse CF1 assessed as reduction on parasite burden at 64 mg/kg administered through oral gavage once daily for 4 days; type: functional, organism-based; set-up: dose 64 mg/kg
Method in brief: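 P. yoelii model in mice, randomized into groups of four. Oral gavage in PEG-400 once daily for four successive days, starting the day after inoculation. Giemsa-stained blood smears read microscopically on day 5. Parasite burden compared with drug-free controls. Animals parasite free 30 days after the last dose counted as cured.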

SMILES	EC50 [1]	EC50 (Plasmodium falciparum [2])	EC50 (Plasmodium falciparum [3])	IC50 (HepG2)	IC50 [4]	Stability (Liver microsome [5])	ED50 (Plasmodium yoelii [6]; MR4 MRA-428, po, 96 h)	Stability (Liver microsome [7])	NRD (Plasmodium yoelii [8])	IC50 [9]	ED50 (Plasmodium yoelii [6])	Ratio IC50/EC50 [10]	ED90 (Plasmodium yoelii [6]; MR4 MRA-428, po, 96 h)	EC50 [9]	Activity (Plasmodium yoelii [11])
Cc1[nH]c2ccccc2c(=O)c1-c1ccc(Oc2ccccc2)cc1	12 nM	7.2 nM	8.4 nM	> 10000 nM	–	–	–	–	–	–	–	–	–	–	–
Cc1[nH]c2ccc(F)cc2c(=O)c1-c1ccc(Oc2ccc(OC(F)(F)F)cc2)cc1	2.4 nM	1.7 nM	1.5 nM	> 10000 nM	> 10000 nM	Stable	0.1 mg/kg/day	Stable	3 mg/kg/day	–	–	–	–	–	–
COc1cc2[nH]c(C)c(-c3ccc(Oc4ccc(OC(F)(F)F)c(F)c4)cc3)c(=O)c2cc1Cl	12 nM	5.8 nM	12 nM	> 10000 nM	–	–	–	–	–	–	–	–	–	–	–
Cc1[nH]c2ccccc2c(=O)c1-c1ccc(Oc2ccc(OC(F)(F)F)cc2)cc1	5.9 nM	7.5 nM	4.1 nM	> 10000 nM	1900 nM	–	0.1 mg/kg/day	–	3 mg/kg/day	8.9 nM	–	–	–	–	–
O=C1C(O)=C([C@H]2CC[C@H](c3ccc(Cl)cc3)CC2)C(=O)c2ccccc21 [ATOVAQUONE]	0.1 nM	7700 nM	0.1 nM	> 10000 nM	410 nM	–	–	–	–	2 nM	–	–	–	–	–
COc1cc2[nH]c(C)c(-c3ccc(Oc4ccc(F)cc4)cc3)c(=O)c2cc1Cl	3.8 nM	–	0.8 nM	> 10000 nM	–	–	< 1 mg/kg/day	–	>3 mg/kg/day	–	–	–	–	–	–
COc1ccc2c(=O)c(-c3ccc(Oc4ccc(OC(F)(F)F)cc4)cc3)c(C)[nH]c2c1	3.4 nM	2.3 nM	1.7 nM	> 10000 nM	> 10000 nM	Unstable	–	Unstable	–	–	–	–	–	–	–
COc1cc2[nH]c(C)c(-c3ccc(Oc4cccc(OC(F)(F)F)c4)cc3)c(=O)c2cc1Cl	0.03 nM	< 0.03 nM	0.03 nM	> 10000 nM	–	–	> 3 mg/kg/day	–	>3 mg/kg/day	–	–	–	–	–	–
COc1cc2[nH]c(C)c(-c3ccc(Oc4ccc(C(F)(F)F)cc4)cc3)c(=O)c2cc1Cl	0.3 nM	0.05 nM	0.3 nM	> 10000 nM	–	–	0.03 mg/kg/day	–	1 mg/kg/day	–	–	–	–	–	–
CCCCCCCc1c(C)nc2cc(OC)ccc2c1O	3.1 nM	11 nM	3.8 nM	> 10000 nM	> 10000 nM	–	–	–	inactive	–	inactive	–	–	–	–
COc1cc2[nH]c(C)c(-c3ccc(Oc4ccccc4)cc3)c(=O)c2cc1F	43 nM	8.5 nM	40 nM	> 10000 nM	–	–	–	–	–	–	–	–	–	–	–
Cc1[nH]c2ccc(F)cc2c(=O)c1-c1ccc(Oc2ccc(OC(F)(F)F)cc2)nc1	13 nM	11 nM	13 nM	> 10000 nM	–	–	–	–	–	–	–	–	–	–	–
COc1cc2[nH]c(C)c(-c3ccc(Oc4ccc(Cl)cc4)cc3)c(=O)c2cc1Cl	1.8 nM	1.2 nM	1.9 nM	> 10000 nM	–	–	0.05 mg/kg/day	–	>0.3 mg/kg/day	–	–	–	–	–	–
CCCCCCCc1c(C)[nH]c2cc(OC)c(Cl)cc2c1=O	2.3 nM	0.8 nM	1.4 nM	–	> 10000 nM	–	–	–	–	–	–	–	–	–	–
COc1cc2[nH]c(C)c(-c3ccc(Oc4ccc(OC(F)(F)F)cc4)cn3)c(=O)c2cc1Cl	0.5 nM	0.2 nM	0.4 nM	> 10000 nM	–	–	< 1 mg/kg/day	–	>3 mg/kg/day	–	–	–	–	–	–
COc1cc2[nH]c(C)c(-c3ccc(Oc4ccc(OC(F)(F)F)cc4)cc3)c(=O)c2cc1Cl	2.5 nM	1.4 nM	2.2 nM	> 10000 nM	> 10000 nM	Stable	0.02 mg/kg/day	Stable	0.3 mg/kg/day	–	–	> 20000	0.06 mg/kg/day	0.56 nM	–
Cc1[nH]c2ccc(Cl)cc2c(=O)c1-c1ccc(Oc2ccc(OC(F)(F)F)cc2)cc1	5.6 nM	2.3 nM	3.2 nM	> 10000 nM	> 10000 nM	Stable	0.2 mg/kg/day	Stable	>3 mg/kg/day	–	–	–	–	–	–
CCN(CC)CCCC(C)Nc1ccnc2cc(Cl)ccc12 (stereo unspecified) [CHLOROQUINE]	–	–	–	–	–	–	2.2 mg/kg/day	–	>64 mg/kg/day	–	–	–	–	–	inactive
COc1cc2[nH]c(C)c(-c3cnc(Oc4ccc(OC(F)(F)F)cc4)nc3)c(=O)c2cc1Cl	> 2500 nM	> 2500 nM	> 2500 nM	> 10000 nM	–	–	–	–	–	–	–	–	–	–	–
COc1cc2[nH]c(C)c(-c3ccc(Oc4ccc(F)c(OC(F)(F)F)c4)cc3)c(=O)c2cc1Cl	0.5 nM	0.3 nM	0.4 nM	> 10000 nM	–	–	0.06 mg/kg/day	–	>3 mg/kg/day	–	–	–	–	–	–
COc1cc2[nH]c(C)c(-c3ccc(Oc4ccc(C(F)(F)F)cn4)cc3)c(=O)c2cc1Cl	6.8 nM	4.1 nM	8.1 nM	> 10000 nM	–	–	–	–	–	–	–	–	–	–	–
COc1cc2[nH]c(C)c(-c3ccc(Oc4ccc(OC(F)(F)F)cc4)nc3)c(=O)c2cc1Cl	0.2 nM	0.4 nM	0.3 nM	> 10000 nM	–	–	0.3 mg/kg/day	–	>3 mg/kg/day	–	–	–	–	–	–
Cc1[nH]c2ccc(Cl)cc2c(=O)c1-c1ccc(Oc2ccc(OC(F)(F)F)cc2)nc1	6.1 nM	1.5 nM	3.6 nM	> 10000 nM	–	–	–	–	–	–	–	–	–	–	–
COc1cc2[nH]c(C)c(-c3ccc(Oc4ccc(OC(F)(F)F)cc4)cc3)c(=O)c2cc1F	1.4 nM	0.5 nM	1.4 nM	> 10000 nM	> 10000 nM	Stable	0.05 mg/kg/day	Stable	–	–	–	–	–	–	–
Cc1[nH]c2ccccc2c(=O)c1-c1ccc(Oc2ccc(OC(F)(F)F)cc2)nc1	5.8 nM	4.3 nM	3 nM	> 10000 nM	–	–	–	–	–	–	–	–	–	–	–
